Experiment [1] concerns Mycobacterium tuberculosis. The experiment is described as follows: Antimicrobial activity against isoniazid or rifampin-resistant Mycobacterium tuberculosis clinical isolates after 7 days by broth microdilution assay. It counts as functional. Particulars: 168 h. Put shortly: (§1)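 Alamar Blue broth microdilution in 7H9GC broth (Middlebrook 7H9 base, glycerol, Casitone, 10% OADC). Drug stock 1 mg/ml in 100% DMSO, diluted in broth to a final 0.03 to 8 μg/ml. M. tuberculosis H37Rv served as the susceptible-strain control. Isoniazid and rifampin resistance was assigned beforehand by the proportion method.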
(In general: Broth dilution looks for growth in wells or tubes with falling amounts of substance.)

Experiment [2] concerns Mycobacterium tuberculosis. The experiment is described as follows: Antimicrobial activity against isoniazid and rifampin-resistant Mycobacterium tuberculosis clinical isolates after 7 days by broth microdilution assay. The conditions noted are these: 168 h. It counts as functional. Put shortly: as §1

≈ marks a conversion by molar mass, not a printed value.

Turning to `COc1c(N2CC[C@@H](C(C)(C)N)C2)c(F)cc2c(=O)c3c(=O)[nH]sc3n(C3CC3)c12`, in experiment [1], the MIC50 (commonly the lowest concentration that inhibits either 50% of growth or 50% of the strains tested, depending on the study) amounted to 0.12 µg/mL (≈ 0.277 µM) and the MIC90 (commonly the lowest concentration that inhibits either 90% of growth or 90% of the strains tested, depending on the study) stood at 0.12 µg/mL (≈ 0.277 µM). In experiment [2], this compound came in with an MIC50 of 0.06 µg/mL (≈ 0.139 µM) and an MIC90 of 0.12 µg/mL (≈ 0.277 µM).

The record behind these values is ChEMBL document CHEMBL1255469, “In vitro activity of a new isothiazoloquinolone, ACH-702, against Mycobacterium tuberculosis and other mycobacteria” (2010).
